Rows were chosen to be rich in hits. Some 0.64% of all compounds tested hit in one or more screens of this group.
TNAP act hiacc = activators of human TNAP at high phosphate acceptor concentration | 200,000 tested, under 10 active | AID 1136 | purified TNAP, CDP-star luminescence, 1 M DEA, 30 min; active compounds read high; 0 = EDTA background, 1 = DMSO-only activity | activation factor at 20 µM | P05186;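 active = activation factor at least 2 at 20 µM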
Target sequence (P05186 whole entry, looked up): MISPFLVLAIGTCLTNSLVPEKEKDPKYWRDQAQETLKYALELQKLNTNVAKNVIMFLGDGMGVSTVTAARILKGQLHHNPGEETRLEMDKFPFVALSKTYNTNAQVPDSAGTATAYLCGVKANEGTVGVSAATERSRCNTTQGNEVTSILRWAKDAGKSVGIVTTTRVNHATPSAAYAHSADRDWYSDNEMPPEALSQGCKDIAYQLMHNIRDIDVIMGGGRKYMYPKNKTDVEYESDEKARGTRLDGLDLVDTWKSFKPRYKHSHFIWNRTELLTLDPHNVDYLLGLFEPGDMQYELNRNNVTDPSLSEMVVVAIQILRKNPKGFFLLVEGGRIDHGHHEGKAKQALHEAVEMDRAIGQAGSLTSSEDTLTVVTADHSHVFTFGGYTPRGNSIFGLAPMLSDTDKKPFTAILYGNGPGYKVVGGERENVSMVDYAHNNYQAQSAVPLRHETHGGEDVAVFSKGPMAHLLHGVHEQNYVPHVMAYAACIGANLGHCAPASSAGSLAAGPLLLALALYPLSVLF
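Assay system: human TNAP; Input: enzyme diluted 1/800 final; Reagent: CDP-star luminogenic substrate at 100 µM final; Timing: 30 min, room temperature; Signal: luminescence; Evaluation: TNAP activation factor scaled between EDTA and DMSO control wells.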
TNAP inh noacc = TNAP (human) inhibition, acceptor-free conditions. P05186. purified TNAP, CDP-star luminescence, 30 min. inhibition, % at 20 µM. actives 0.26% (n = 200,000). AID 1012;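 active = tissue-nonspecific alkaline phosphatase inhibition above about 50% at 20 µM in the single-dose screen, limit read from the data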
PMI act hi M6P = activators of human phosphomannose isomerase at near-saturating mannose 6-phosphate; actives 0.34% (n = 190,000); coupled PMI enzyme assay, resazurin fluorescence, 20 min; active compounds read high; 1 = untreated enzyme, 0 = substrate-free blank; activation factor at 20 µM;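 active = activation factor of 2 or more at 20 µM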
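Test system: human phosphomannose isomerase with PGI, G6PDH, diaphorase coupling enzymes; amount: 15 ng/mL PMI; incubation: enzyme reaction with compound 20 min at room temperature; technique: resorufin fluorescence (Ex 544/Em 590 nm) from resazurin via diaphorase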
TNAP inh hiacc = blocks human TNAP under high phosphate acceptor concentration. P05186. purified TNAP, CDP-star luminescence, 1 M DEA. inhibition, % at 20 µM. actives 0.03% (n = 200,000). AID 1135;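 active = over 50% inhibition of tissue-nonspecific alkaline phosphatase at 20 µM in the single-dose screen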
PMI act = phosphomannose isomerase (human) activation; actives 0.005% (n = 190,000); purified human PMI, coupled resazurin fluorescence, 20 min; active compounds read high; 1 = vehicle control, 0 substrate-free wells; activation factor at 20 µM;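 active = activation factor of 2 or more at 20 µM, relative to plate controls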
Numbers stand for hits.

Results for O=C(CSc1n[nH]c(-c2ccccc2)n1)c1ccc(O)c(O)c1 ?
TNAP act hiacc: inactive; TNAP inh noacc: 68.4; PMI act hi M6P: inactive; TNAP inh hiacc: inactive; PMI act: inactive

What do the screens show for `Cc1ccc(C2NCCS2)cc1` (configuration not stated)?
TNAP act hiacc: inactive; TNAP inh noacc: 63; PMI act hi M6P: inactive; TNAP inh hiacc: inactive; PMI act: inactive

What do the screens show for `O=C(N/N=C\c1cccc([N+](=O)[O-])c1O)C1COc2ccccc2O1` (configuration not stated)?
TNAP act hiacc: inactive; TNAP inh noacc: 53.2; PMI act hi M6P: inactive; TNAP inh hiacc: inactive; PMI act: inactive

Results for Cc1cc(=S)cc(C)n1CCO ?
TNAP act hiacc: inactive; TNAP inh noacc: inactive; PMI act hi M6P: 2.4; TNAP inh hiacc: inactive; PMI act: inactive

How did COc1ccc(N=Nc2nc3cc(Br)c(Br)cc3n2C)c(OC)c1 do in these assays?
TNAP act hiacc: inactive; TNAP inh noacc: inactive; PMI act hi M6P: 2.1; TNAP inh hiacc: inactive; PMI act: inactive

How did COc1cc(/C=C/C(=O)c2ccc(C)c([N+](=O)[O-])c2)cc(OC)c1O do in these assays?
TNAP act hiacc: inactive; TNAP inh noacc: inactive; PMI act hi M6P: inactive; TNAP inh hiacc: 59.0; PMI act: inactive

What do the screens show for `Fc1ccc(C[n+]2csc3ccccc32)cc1`?
TNAP act hiacc: inactive; TNAP inh noacc: inactive; PMI act hi M6P: inactive; TNAP inh hiacc: inactive; PMI act: inactive

What do the screens show for `CCCSc1nnc(CSc2nc(C)cc(C)n2)n1C`?
TNAP act hiacc: inactive; TNAP inh noacc: inactive; PMI act hi M6P: inactive; TNAP inh hiacc: inactive; PMI act: inactive

How did O=C(N/N=C/c1cccc([N+](=O)[O-])c1)C1COc2ccccc2O1 (configuration not stated) do in these assays?
TNAP act hiacc: inactive; TNAP inh noacc: inactive; PMI act hi M6P: inactive; TNAP inh hiacc: inactive; PMI act: inactive

How did COc1ccccc1CNC(=O)CN(CCc1ccccc1)S(C)(=O)=O do in these assays?
TNAP act hiacc: inactive; TNAP inh noacc: inactive; PMI act hi M6P: inactive; TNAP inh hiacc: inactive; PMI act: inactive

How did O=C(O)c1cccc2c1C(=O)c1ccccc1C2=O do in these assays?
TNAP act hiacc: inactive; TNAP inh noacc: inactive; PMI act hi M6P: 2.5; TNAP inh hiacc: inactive; PMI act: inactive

Results for O=C(CSc1ncccc1C(=O)O)c1cccc(C(F)(F)F)c1 ?
TNAP act hiacc: inactive; TNAP inh noacc: inactive; PMI act hi M6P: 2.2; TNAP inh hiacc: inactive; PMI act: inactive

What do the screens show for `O=C(O)CC(NC(=O)Cc1ccccc1)c1cc([N+](=O)[O-])ccc1Cl` (configuration not stated)?
TNAP act hiacc: inactive; TNAP inh noacc: inactive; PMI act hi M6P: inactive; TNAP inh hiacc: inactive; PMI act: inactive

Results for O=C(O)C/C=C(/NC(=O)OCc1ccccc1)C(=O)OCc1ccccc1 ?
TNAP act hiacc: inactive; TNAP inh noacc: inactive; PMI act hi M6P: 2.8; TNAP inh hiacc: inactive; PMI act: inactive

Results for Clc1cncc(Cl)c1NNc1c2ccccc2nc2ccccc12 ?
TNAP act hiacc: inactive; TNAP inh noacc: inactive; PMI act hi M6P: 2.2; TNAP inh hiacc: inactive; PMI act: inactive

What do the screens show for `CCOc1ccc(NC(=S)N2CCN(CCN3C(=O)c4cccc5cccc(c45)C3=O)CC2)cc1`?
TNAP act hiacc: inactive; TNAP inh noacc: inactive; PMI act hi M6P: inactive; TNAP inh hiacc: inactive; PMI act: inactive

How did COC(=O)C(NC(=O)c1ccccc1)(Nc1nccs1)C(F)(F)F (configuration not stated) do in these assays?
TNAP act hiacc: inactive; TNAP inh noacc: inactive; PMI act hi M6P: inactive; TNAP inh hiacc: inactive; PMI act: inactive
